Test results published in ChEMBL document CHEMBL1156462, “Seco-pregnane steroids target the subgenomic RNA of alphavirus-like RNA viruses” (Proc Natl Acad Sci U S A, 2007).
Calls of active or inactive are those of the source. No cut-off for these calls is given here.

How the values were obtained:
Tobacco mosaic virus [1] = assay: Inhibition of TMV U1 replication in tobacco BY2 protoplast at 50 nM by local lesion assay using Chenopodium quinoa leaves; type: functional, organism-based
Method in brief: (§1)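 TMV premixed with compound at a range of concentrations used to inoculate tobacco BY-2 protoplasts; virus multiplication then assayed by counting local lesions on the local lesion host Chenopodium quinoa.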

Tobacco mosaic virus [2] = assay: Decrease in TMV U1 coat protein level in TMV infected tobacco BY2 protoplast at 50 nM by Western blot analysis; type: functional, organism-based
Method in brief: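 BY-2 protoplasts (5 ml, 1.5 × 10⁶/ml) infected with TMV pretreated with compound; total protein extracted and coat protein detected by Western blot.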

Tobacco mosaic virus [3] = assay: Reduction of coat protein sgRNA level in TMV U1 infected tobacco BY2 protoplast at 50 nM administered after 4 hrs postinfection; type: functional, organism-based
Method in brief: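 BY-2 protoplasts infected with TMV supplemented with compound up to 50 nM; total RNA extracted by TRIzol 4 h after infection, and CP sgRNA, I₂ sgRNA and genomic RNA detected by Northern blot with CP gene probe, 28S rRNA as loading control.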

Tobacco mosaic virus [4] = assay: Reduction of coat protein level in TMV U1 infected tobacco BY2 protoplast by ELISA; type: functional, organism-based
Method in brief: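 BY-2 protoplasts inoculated with TMV pretreated with a range of compound concentrations; coat protein measured by ELISA, three repeats per concentration, mean ± SD.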

[5] = Growth inhibition of hamster BHK21 cells at 100 nM after 48 hrs; type: cell-based, Mesocricetus auratus; conditions: bhk-21, 48 h, 0.1 µM
Method in brief: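 BHK-21 cells mock-infected and incubated with 100 nM compound for 48 h; cell morphology and growth examined by light microscopy.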

Sindbis virus [6] = assay: Decrease in Sindbis virus XJ160 accumulation in BHK21 cells […] by ELISA; type: functional, organism-based; conditions: XJ160, BHK-21
Method in brief: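 BHK-21 cells inoculated with SINV XJ-160 premixed with compound (MOI 0.01, 15-min pretreatment, 1-h adsorption). Virus accumulation measured by ELISA as blank-subtracted OD₄₅₀, averaged over nine repeats per concentration.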

[7] = Cytotoxicity against hamster BHK21 cells; type: cell-based, Mesocricetus auratus, BHK-21
[8] = Selectivity index, ratio of CC50 for hamster BHK21 cells to EC50 for Sindbis virus XJ160; type: toxicity, cell-based, BHK-21; conditions: read-out: Ratio CC50/EC50
Method in brief: (§2)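 SINV XJ-160 at 2 × 10⁵ pfu/ml was premixed with compound for 15 min. It was then adsorbed 1 h to BHK-21 cells, MOI 0.01, in quadruplicate. Cells were washed and kept in DMEM/5% FBS at 37°C. CC50 was 50% inhibition of uninfected BHK-21 proliferation. Index = CC50/EC50.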

Sindbis virus [9] = assay: Reduction of Sindbis virus infection-induced mortality rate in newborn BALB/c mouse assessed as long term survivors at 50 mg/kg; type: functional
Method in brief: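 Newborn BALB/c mice, 2–3 days old, ≈2 g, were inoculated intracerebrally with 20 μl medium holding 100 × LD50 SINV. Compound (20 μl, 5, 50 or 100 mg/kg BW) was mixed into the inoculum. There were 11 mice per group, counted at 3–7 days. Virus-alone and compound-alone controls were included.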

Sindbis virus [10] = assay: Reduction of Sindbis virus infection-induced mortality rate in newborn BALB/c mouse assessed as survivors at 100 mg/kg administered 4 hrs before infection after 7 days; type: functional
Method in brief: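 Newborn BALB/c mice, 2–3 days old, ≈2 g, received 20 μl compound at 100 mg/kg BW 1 or 4 h before intracerebral inoculation with 20 μl containing 100 × LD50 SINV. There were 11 mice per group, with survivors counted at 3, 4, 5, 6 and 7 days.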

Sindbis virus [11] = assay: Reduction of Sindbis virus infection-induced mortality rate in newborn BALB/c mouse assessed as mouse survival at 100 mg/kg administered 1 hr before viral infection; type: functional, organism-based; parameters: dose 100 mg/kg
Method in brief: (§3)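 Newborn BALB/c mice (2–3 days old, ≈2 g), 11 per group, given 20 μl compound at 100 mg/kg BW 1 or 4 h before intracerebral inoculation with 20 μl medium containing 100 × LD₅₀ SINV. Survivors counted at 3, 4, 5, 6 and 7 days after inoculation.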

Sindbis virus [12] = assay: Reduction of Sindbis virus infection-induced mortality rate in newborn BALB/c mouse assessed as mouse survival at 100 mg/kg administered 4 hrs before viral infection; type: functional, organism-based; parameters: dose 100 mg/kg; method in brief: as §3
Sindbis virus [13] = assay: Antiviral activity against Sindbis virus in BHK21 cells assessed as inhibition of virus-induced cytopathogenicity; type: functional, organism-based; conditions: BHK-21
Getah virus = assay: Antiviral activity against Getah virus in BHK21 cells assessed as inhibition of virus-induced cytopathogenicity; type: functional, organism-based; conditions: BHK-21
Method in brief: (§4)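 Cells seeded at 2 × 10⁵ per well 24 h before use (BHK-21 for GETV, H9 for HIV, CIK for Reovirus, 983A for adenovirus, Veto for measles virus). Infected at a dose giving 100% cytopathic effect at 3 dpi; virus premixed with compound at final 100, 50, 10, 3, 2, 1.5, 1, 0 nM. Infected and uninfected untreated controls on each plate.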

[14] = test system: Japanese encephalitis virus; assay: Antiviral activity against Japanese encephalitis virus in C6 cells assessed as inhibition of virus-induced cytopathogenicity; type: functional, organism-based
Hepatitis C virus = assay: Antiviral activity against HCV in human H9 cells assessed as inhibition of virus-induced cytopathogenicity; type: functional, organism-based, Hepacivirus hominis
Measles morbillivirus = assay: Antiviral activity against measles virus in Veto cells assessed as inhibition of virus-induced cytopathogenicity; type: functional, organism-based; method in brief: as §4
Influenza A virus = assay: Antiviral activity against influenza A virus in Madin-Darby kidney cells assessed as inhibition of virus-induced cytopathogenicity; type: functional, organism-based
Method in brief: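 Influenza A virus was tested on Madin–Darby canine kidney cells seeded at 2 × 10⁵ per well 24 h before use. Infection used the dose causing 100% CPE at 3 dpi. Compound was premixed with virus at final 100–0 nM (8 levels). Uninfected and virus-only controls were included per plate. Read-out was 50% inhibition of cytopathogenicity.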

[15] = test system: Human immunodeficiency virus; assay: Antiviral activity against HIV in human H9 cells assessed as inhibition of virus-induced cytopathogenicity; type: functional, organism-based; conditions: Human immunodeficiency virus 1, H9; method in brief: as §4
[16] = Selectivity index, ratio of CC50 for BHK21 cells to EC50 for Sindbis virus; type: toxicity, cell-based, BHK-21; conditions: hamster, read-out: Ratio CC50/EC50; method in brief: as §2
Tobacco mosaic virus [17] = assay: Inhibition of TMV U1 multiplication in tobacco BY2 protoplast at 10 nM assessed as inhibition of local lesions on Chenopodium quinoa leaves by local lesion assay after 3 days postinfection; type: functional; conditions: U1, 72 h; method in brief: as §1
Tobacco mosaic virus [18] = assay: Inhibition of TMV U1 multiplication in tobacco BY2 protoplast at 30 nM assessed as inhibition of local lesions on Chenopodium quinoa leaves by local lesion assay after 3 days postinfection; type: functional; conditions: U1, 72 h; method in brief: as §1
Tobacco mosaic virus [19] = assay: Inhibition of TMV U1 multiplication in tobacco BY2 protoplast at 50 nM assessed as inhibition of local lesions on Chenopodium quinoa leaves by local lesion assay after 3 days postinfection; type: functional; conditions: U1, 72 h; method in brief: as §1
Tobacco mosaic virus [20] = assay: Inhibition of TMV U1 multiplication in tobacco BY2 protoplast at 10 nM assessed as local lesion size on Chenopodium quinoa leaves by local lesion assay; type: functional
Tobacco mosaic virus [21] = assay: Inhibition of TMV U1 multiplication in tobacco BY2 protoplast at 20 nM assessed as local lesion size on Chenopodium quinoa leaves by local lesion assay; type: functional
Tobacco mosaic virus [22] = assay: Inhibition of TMV U1 multiplication in tobacco BY2 protoplast at 30 nM assessed as local lesion size on Chenopodium quinoa leaves by local lesion assay; type: functional
Tobacco mosaic virus [23] = assay: Inhibition of TMV U1 multiplication in tobacco BY2 protoplast at 50 nM assessed as local lesion size on Chenopodium quinoa leaves by local lesion assay; type: functional

Which Activity (Tobacco mosaic virus [1]) does the source give for `CO[C@@H]1C[C@H](O[C@H]2CC[C@@]3(C)C(=CC[C@H]4C(=O)OC5CO[C@]6(C)OC=C(CC[C@@H]43)[C@H]56)C2)O[C@H](C)[C@H]1O[C@H]1C[C@H](O)[C@H](O[C@@H]2C[C@@H](OC)[C@H](O[C@@H]3O[C@H](CO)[C@@H](O[C@@H]4O[C@H](CO)[C@@H](O)[C@H](O)[C@H]4O)[C@H](O)[C@H]3O)[C@@H](C)O2)[C@@H](C)O1` (some centres not stated) [PANICULATUMOSIDE C] here?
Its Activity is “Active”.

What about the Activity (Tobacco mosaic virus [2]) of the same compound?
The Activity was “Active”.

And the Activity (Tobacco mosaic virus [3])?
Its Activity is “Active”.

What about the Activity (Tobacco mosaic virus [4]) of the same compound?
The Activity was “Dose-dependent effect”.

And the Activity [5]?
Its Activity is “Non-toxic”.

And the EC50 (Sindbis virus [6])?
The EC50 was 0.0015 µM.

And the CC50 [7]?
The CC50 was 16.5 µM.

And the selectivity ratio [8]?
Its selectivity ratio is 11000.

What about the Activity (Sindbis virus [9]) of the same compound?
Its Activity is 54%.

What about the Activity (Sindbis virus [10]) of the same compound?
Its Activity is 30%.

And the Activity (Sindbis virus [11])?
The Activity was “Toxic”.

What about the Activity (Sindbis virus [12]) of the same compound?
The Activity was “Toxic”.

And the EC50 (Sindbis virus [13])?
Its EC50 is 0.0015 µM.

And the EC50 (Getah virus)?
Its EC50 is 0.001 µM.

What about the EC50 [14] of the same compound?
Its EC50 is > 25 µM.

And the EC50 (Hepatitis C virus)?
The EC50 was > 25 µM.

And the EC50 (Measles morbillivirus)?
Its EC50 is > 25 µM.

And the EC50 (Influenza A virus)?
The EC50 was > 20 µM.

What about the EC50 [15] of the same compound?
Its EC50 is > 25 µM.

And the selectivity ratio [16]?
The selectivity ratio was 11000.

And the inhibition at 0.01 µM (Tobacco mosaic virus [17])?
Its inhibition at 0.01 µM is 19%.

And the inhibition at 0.03 µM (Tobacco mosaic virus [18])?
Its inhibition at 0.03 µM is 72%.

What about the inhibition at 0.05 µM (Tobacco mosaic virus [19]) of the same compound?
The inhibition at 0.05 µM was 100%.

What about the Activity (Tobacco mosaic virus [20]) of the same compound?
The Activity was 2.4 mm.

What about the Activity (Tobacco mosaic virus [21]) of the same compound?
Its Activity is 1.6 mm.

And the Activity (Tobacco mosaic virus [22])?
Its Activity is 1.1 mm.

What about the Activity (Tobacco mosaic virus [23]) of the same compound?
Its Activity is 0 mm.
